In brackets after ≈: the same amount, converted by molar mass. Numbered stars: 1 amine (or outer) side, 2 acyl side, 3 side chain; on linkers, the order of the positions; unused ones are H or OH. Bridge positions count the residues as written; N and C are the ends. Square brackets hold non-standard residues; d marks the D form. Peptide text beside a SMILES is read from it. * marks the point of attachment. dBip = N[C@H](Cc1ccc(-c2ccccc2)cc1)C(=O)O; NH(2-ClPh) = Clc1ccccc1N*; dDab = NCC[C@@H](N)C(=O)O; Octanoyl = CCCCCCCC(=O)*; Dab = NCC[C@H](N)C(=O)O; CO = O=C([*:1])[*:2]
Columns and labels:
[1] = system: Klebsiella pneumoniae; test: Antibacterial activity against Klebsiella pneumoniae ATCC 13883 after 18 hrs by 2 fold serial dilution method; format: functional; conditions: ATCC 13883, 18 h
Procedure, shortened: (§1)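 Overnight cultures in nutrient or Mueller Hinton broth at 37 °C with shaking, diluted 50-fold into fresh MHB and grown 1.5–3 h to mid-log. Inoculum 5×10^5 CFU/mL in 2-fold serial dilutions, final range 32 to 0.015 μg/mL. MIC read visually after 18 h at 37 °C as the lowest concentration with no visible growth.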

[2] = system: Klebsiella pneumoniae; test: Antibacterial activity against multidrug resistant Klebsiella pneumoniae ATCC 700603 after 18 hrs by 2 fold serial dilution method; format: functional; conditions: Klebsiella pneumoniae, 700603, 18 h
Procedure, shortened: (§2)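 Overnight cultures at 37 °C in nutrient or Mueller Hinton broth with shaking were diluted 50-fold in MHB and grown 1.5–3 h to mid-log phase. The inoculum was 5×10^5 CFU/mL in MHB. Compounds were 2-fold serially diluted, final 32 to 0.015 μg/mL. After 18 h at 37 °C, the MIC was read visually as the lowest concentration with no visible growth.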

[3] = system: Klebsiella pneumoniae; test: Antibacterial activity against Klebsiella pneumoniae ATCC BAA-2146 expressing NDM-1 after 18 hrs by 2 fold serial dilution method; format: functional; conditions: ATCC BAA-2146, 18 h; procedure, shortened: as §2
[4] = system: Pseudomonas aeruginosa; test: Antibacterial activity against clinical isolate polymyxin resistant Pseudomonas aeruginosa FADDI-PA070 after 18 hrs by 2 fold serial dilution method; format: functional; conditions: FADDI-PA070, 18 h
Procedure, shortened: (§3)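 Polymyxin-resistant clinical isolates were grown overnight at 37 °C in NB or MHB with shaking, diluted 50-fold in MHB and grown 1.5–3 h to mid-log phase. The inoculum was 5×10^5 CFU/mL. Compounds were 2-fold broth serial dilutions, final 32 to 0.015 μg/mL; the polymyxin controls ran 128–0.06 μg/mL. The MIC was the lowest concentration with no visible growth after 18 h at 37 °C.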

[5] = system: Klebsiella pneumoniae; test: Antibacterial activity against clinical isolate carbapenem and polymyxin resistant Klebsiella pneumoniae Koprana 100650661:1 after 18 hrs by 2 fold serial dilution method; format: functional; conditions: Koprana 100650661:1, 18 h; procedure, shortened: as §3
[6] = system: Acinetobacter baumannii; test: Antibacterial activity against clinical isolate carbapenem and polymyxin resistant Acinetobacter baumannii Ptyela 100734512:2 after 18 hrs by 2 fold serial dilution method; format: functional; conditions: Ptyela 100734512:2, 18 h; procedure, shortened: as §3
[7] = system: Pseudomonas aeruginosa; test: Antibacterial activity against Pseudomonas aeruginosa ATCC 27853 after 18 hrs by 2 fold serial dilution method; format: functional; conditions: ATCC 27853, 18 h; procedure, shortened: as §1
[8] = system: Klebsiella pneumoniae; test: Antibacterial activity against clinical isolate carbapenem and polymyxin resistant Klebsiella pneumoniae 138-16357-20362 after 18 hrs by 2 fold serial dilution method; format: functional; conditions: 138-16357-20362, 18 h; procedure, shortened: as §3
[9] = system: Escherichia coli; test: Antibacterial activity against Escherichia coli ATCC 25922 after 18 hrs by 2 fold serial dilution method; format: functional; conditions: ATCC 25922, 18 h; procedure, shortened: as §1
[10] = Cytotoxicity against human HepG2 cells after 24 hrs by resazurin assay; format: cell-based; conditions: HepG2 cells
[11] = system: Pseudomonas aeruginosa; test: Antibacterial activity against clinical isolate polymyxin resistant Pseudomonas aeruginosa PA9704 after 18 hrs by 2 fold serial dilution method; format: functional; conditions: PA9704, 18 h; procedure, shortened: as §3
[12] = system: Staphylococcus aureus; test: microbe, parasite or virus in culture; conditions: ATCC 25923, 18 h
[13] = system: Acinetobacter baumannii; test: Antibacterial activity against Acinetobacter baumannii ATCC 19606 after 18 hrs by 2 fold serial dilution method; format: functional; conditions: ATCC 19606, 18 h; procedure, shortened: as §1

Compound	MIC [1] [µg/mL]	MIC [2] [µg/mL]	MIC [3] [µg/mL]	MIC [4] [µg/mL]	MIC [5] [µg/mL]	MIC [6] [µg/mL]	MIC [7] [µg/mL]	MIC [8] [µg/mL]	MIC [9] [µg/mL]	CC50 at 24 h [10] [µM]	MIC [11] [µg/mL]	MIC [12] [µg/mL]	MIC [13] [µg/mL]
CCCCCCCC(=O)N[C@@H](CCN)C(=O)N[C@H](C(=O)N[C@@H](CCN)C(=O)N[C@H]1CCNC(=O)[C@H]([C@@H](C)O)NC(=O)[C@H](CCNC(=O)[C@@H](N)CCC(=O)O)NC(=O)[C@H](CCN)NC(=O)[C@H](CC(C)C)NC(=O)[C@@H](Cc2ccccc2)NC(=O)[C@H](CCN)NC1=O)[C@@H](C)O (Octanoyl-[Dab]T[Dab][Dab][Dab][dF]L[Dab][Dab](Glu)T; lactam 4-C)	16 (≈ 12.1 µM)	4 (≈ 3.03 µM)	4 (≈ 3.03 µM)	> 32	> 32	> 32	8 (≈ 6.07 µM)	> 32	4 (≈ 3.03 µM)	> 300	> 32	> 32	16 (≈ 12.1 µM)
CCCCCCCC(=O)N[C@@H](CCN)C(=O)N[C@H](C(=O)N[C@@H](CCN)C(=O)N[C@H]1CCNC(=O)[C@H]([C@@H](C)O)NC(=O)[C@H](CCN)NC(=O)[C@H](CCN)NC(=O)[C@H](CC(C)C)NC(=O)[C@@H](Cc2ccccc2)NC(=O)[C@H](CCNC(=O)[C@@H](N)CCC(=O)O)NC1=O)[C@@H](C)O (Octanoyl-[Dab]T[Dab][Dab][Dab](Glu)[dF]L[Dab][Dab]T; lactam 4-C)	> 32	> 32	32 (≈ 24.3 µM)	> 32	> 32	> 32	> 32	> 32	> 32	> 300	> 32	> 32	> 32
CCCCCCCC(=O)N[C@@H](CCN)C(=O)N[C@H](C(=O)N[C@@H](CCN)C(=O)N[C@H]1CCNC(=O)[C@H]([C@@H](C)O)NC(=O)[C@H](CCN)NC(=O)[C@H](CCN)NC(=O)[C@H](CC(C)C)NC(=O)[C@@H](Cc2ccccc2)NC(=O)[C@H](CCNC(=O)[C@@H](N)CCCNC(=N)N)NC1=O)[C@@H](C)O (Octanoyl-[Dab]T[Dab][Dab][Dab](Arg)[dF]L[Dab][Dab]T; lactam 4-C)	32 (≈ 23.8 µM)	16 (≈ 11.9 µM)	16 (≈ 11.9 µM)	> 32	> 32	> 32	32 (≈ 23.8 µM)	> 32	32 (≈ 23.8 µM)	> 300	> 32	> 32	32 (≈ 23.8 µM)
CCCCCCCC(=O)N[C@@H](CCN)C(=O)N[C@H](C(=O)N[C@@H](CCN)C(=O)N[C@H]1CCNC(=O)[C@H]([C@@H](C)O)NC(=O)[C@H](CCCNC(=N)N)NC(=O)[C@H](CCN)NC(=O)[C@H](CC(C)C)NC(=O)[C@@H](Cc2ccccc2)NC(=O)[C@H](CCN)NC1=O)[C@@H](C)O (Octanoyl-[Dab]T[Dab][Dab][Dab][dF]L[Dab]RT; lactam 4-C)	> 32	8 (≈ 6.42 µM)	4 (≈ 3.21 µM)	> 32	> 32	> 32	1 (≈ 0.803 µM)	> 32	16 (≈ 12.8 µM)	> 300	> 32	> 32	32 (≈ 25.7 µM)
CCCCCCCC(=O)N[C@@H](CCN)C(=O)N[C@H](C(=O)N[C@@H](CCN)C(=O)N[C@H]1CCNC(=O)[C@H]([C@@H](C)O)NC(=O)[C@H](CCN)NC(=O)[C@H](CCN)NC(=O)[C@H](CC(C)C)NC(=O)[C@@H](Cc2ccc(-c3ccccc3)cc2)NC(=O)[C@H](CCN)NC1=O)[C@@H](C)O (Octanoyl-[Dab]T[Dab][Dab][Dab][dBip]L[Dab][Dab]T; lactam 4-C)	4 (≈ 3.16 µM)	2 (≈ 1.58 µM)	1 (≈ 0.79 µM)	16 (≈ 12.6 µM)	32 (≈ 25.3 µM)	8 (≈ 6.32 µM)	1 (≈ 0.79 µM)	32 (≈ 25.3 µM)	1 (≈ 0.79 µM)	119	16 (≈ 12.6 µM)	8 (≈ 6.32 µM)	0.5 (≈ 0.395 µM)
CCCCCCCC(=O)N[C@@H](CCN)C(=O)N[C@H](C(=O)N[C@@H](CCN)C(=O)N[C@H]1CCNC(=O)[C@H]([C@@H](C)O)NC(=O)[C@H](CCN)NC(=O)[C@H](CCN)NC(=O)[C@H](CC(C)C)NC(=O)[C@@H](Cc2ccccc2)NC(=O)[C@H](CCCNC(=N)N)NC1=O)[C@@H](C)O (Octanoyl-[Dab]T[Dab][Dab]R[dF]L[Dab][Dab]T; lactam 4-C)	> 32	32 (≈ 25.7 µM)	32 (≈ 25.7 µM)	> 32	> 32	> 32	32 (≈ 25.7 µM)	> 32	16 (≈ 12.8 µM)	> 300	> 32	> 32	> 32
CC(C)C[C@@H]1NC(=O)[C@@H](Cc2ccccc2)NC(=O)[C@H](CCN)NC(=O)[C@@H](NC(=O)[C@@H](CO)NC(=O)[C@@H](NC(=O)[C@H](CCN)NC(=O)Nc2ccccc2Cl)[C@@H](C)O)CCNC(=O)[C@H]([C@@H](C)O)NC(=O)[C@H](CCN)NC(=O)[C@H](CCN)NC1=O ({NH(2-ClPh)-CO}-[Dab]T[dS][Dab][Dab][dF]L[Dab][Dab]T; lactam 4-C)	32 (≈ 26.6 µM)	16 (≈ 13.3 µM)	> 32	> 32	> 32	> 32	8 (≈ 6.65 µM)	> 32	32 (≈ 26.6 µM)	> 300	> 32	> 32	> 32
CCCCCCCC(=O)N[C@H](CCN)C(=O)N[C@H](C(=O)NCC(=O)N[C@H]1CCNC(=O)[C@H]([C@@H](C)O)NC(=O)[C@H](CCN)NC(=O)[C@H](CCN)NC(=O)[C@H](CC(C)C)NC(=O)[C@@H](Cc2ccccc2)NC(=O)[C@H](CCN)NC1=O)[C@@H](C)O (Octanoyl-[dDab]TG[Dab][Dab][dF]L[Dab][Dab]T; lactam 4-C)	> 32	8 (≈ 6.98 µM)	32 (≈ 27.9 µM)	> 32	> 32	> 32	16 (≈ 14 µM)	> 32	> 32	> 300	> 32	> 64	> 64
CCCCCCCC(=O)N[C@@H](CCN)C(=O)N[C@H](C(=O)N[C@H](CO)C(=O)N[C@H]1CCNC(=O)[C@H]([C@@H](C)O)NC(=O)[C@H](CCN)NC(=O)[C@H](CCN)NC(=O)[C@H](CC(C)C)NC(=O)[C@@H](Cc2ccccc2)NC(=O)[C@H](CCN)NC1=O)[C@@H](C)O (Octanoyl-[Dab]T[dS][Dab][Dab][dF]L[Dab][Dab]T; lactam 4-C)	0.5 (≈ 0.425 µM)	2 (≈ 1.7 µM)	16 (≈ 13.6 µM)	> 32	> 32	> 32	2 (≈ 1.7 µM)	> 32	4 (≈ 3.4 µM)	> 300	> 32	> 32	1 (≈ 0.85 µM)

Reference: ChEMBL document CHEMBL3774373, “Activity and Predicted Nephrotoxicity of Synthetic Antibiotics Based on Polymyxin B” (J Med Chem, 2016)
